Measured values as given in ChEMBL document CHEMBL1128446, “Pyrazinoic acid esters with broad spectrum in vitro antimycobacterial activity” (1995).
Converted amounts (≈) assume the structure as drawn.

Key:
Format in all cases: functional
[1] = test system: Mycobacterium tuberculosis; assay: Minimum Inhibitory Concentration against Mycobacterium tuberculosis ATCC 27294; settings: Mycobacterium tuberculosis, ATCC 27294; read-out: MIC
In short: (§1)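 Broth macrodilution in tubes of modified Middlebrook 7H10 broth (agar and malachite green omitted) with 10% OADC and 0.05% Tween 80 at pH 5.8. Cultures were grown 3 days at 37 °C on a rotary shaker, then diluted with 7H10 broth to 1 Klett unit/mL. Stocks were made in water or DMSO and filter-sterilised; 2-fold serial dilutions were tested. Tubes shaken 7–10 days at 37 °C, with a drug-free control. MIC = lowest concentration (μg/mL) with no visible turbidity.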

[2] = test system: Mycobacterium tuberculosis; assay: Minimum Inhibitory Concentration against Mycobacterium tuberculosis ATCC 35801; in short: as §1
Mycobacterium kansasii = assay: Minimum Inhibitory Concentration against clinical isolates of Mycobacterium kansasii S
In short: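 Grown 3 days at 37 °C on a rotary shaker in modified Middlebrook 7H10 broth (agar and malachite green omitted) with 10% OADC and 0.05% Tween 80. Diluted to 1 Klett unit/mL. Tubes held serial 2-fold dilutions in 7H10 broth at pH 5.8, from stocks in water or DMSO, and were shaken at 37 °C for 7–10 days with a drug-free control. MIC was the lowest concentration with no visible turbidity.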

Mycobacterium avium [3] = assay: Minimum Inhibitory Concentration against clinical isolates of Mycobacterium avium complex ATCC 49601; in short: as §1
Mycobacterium avium [4] = assay: Minimum Inhibitory Concentration in clinical isolates against Mycobacterium avium complex 101; in short: as §1

Structure (SMILES) | MIC [1] [µg/mL] | MIC [2] [µg/mL] | MIC (Mycobacterium kansasii) [µg/mL] | MIC (Mycobacterium avium [3]) [µg/mL] | MIC (Mycobacterium avium [4]) [µg/mL]
CCCCCCC(C)OC(=O)c1cnc(F)cn1 (stereo not drawn) | 2 (≈ 7.86 µM) | 4 (≈ 15.7 µM) | < 0.03 | 64 (≈ 252 µM) | 32 (≈ 126 µM)
CCCCCCOC(=O)c1cnc(F)cn1 |  | 4 (≈ 17.7 µM) | 8 (≈ 35.4 µM) | 64 (≈ 283 µM) | 64 (≈ 283 µM)
CCCCCCCC(C)(CCCCC)OC(=O)c1cnc(Cl)cn1 (stereo not drawn) | 2 (≈ 5.64 µM) | 4 (≈ 11.3 µM) |  | > 64 | > 64
CCCOC(=O)c1cnc(C)cn1 | 2 (≈ 11.1 µM) | 4 (≈ 22.2 µM) | 8 (≈ 44.4 µM) | > 64 | > 64
CCCCCCCOC(=O)c1cnc(C)cn1 | 0.5 (≈ 2.12 µM) | 0.25 (≈ 1.06 µM) | 4 (≈ 16.9 µM) | 32 (≈ 135 µM) | 32 (≈ 135 µM)
CCCCOC(=O)c1cnc(Cl)cn1 | 0.25 (≈ 1.16 µM) | 0.5 (≈ 2.33 µM) | < 1 | 128 (≈ 596 µM) | 64 (≈ 298 µM)
CCCCCCCCCCOC(=O)c1cnccn1 | 0.5 (≈ 1.89 µM) | 0.25 (≈ 0.946 µM) | 0.25 (≈ 0.946 µM) | 8 (≈ 30.3 µM) | 32 (≈ 121 µM)
CCCCCCCCCCOC(=O)c1cnc(F)cn1 | 2 (≈ 7.08 µM) | 4 (≈ 14.2 µM) | 1 (≈ 3.54 µM) | 32 (≈ 113 µM) | 32 (≈ 113 µM)
COC(=O)c1cnccn1 | < 8 | 16 (≈ 116 µM) | > 64 | > 256 | 
CC(C)COC(=O)c1cnc(Cl)cn1 | 2 (≈ 9.32 µM) | 0.25 (≈ 1.16 µM) | < 1 | 64 (≈ 298 µM) | 64 (≈ 298 µM)
CCCCCCCCC(C)(C)OC(=O)c1cnc(Cl)cn1 | 0.125 (≈ 0.4 µM) | 1 (≈ 3.2 µM) | 1 (≈ 3.2 µM) | 64 (≈ 205 µM) | 64 (≈ 205 µM)
CCCCCCC(C)(C)OC(=O)c1cnc(Cl)cn1 | 0.25 (≈ 0.878 µM) | 4 (≈ 14 µM) | 1 (≈ 3.51 µM) | 64 (≈ 225 µM) | 64 (≈ 225 µM)
CCCCCCC(C)(CCCCCC)OC(=O)c1cnc(Cl)cn1 | 0.25 (≈ 0.704 µM) | 0.5 (≈ 1.41 µM) | 2 (≈ 5.64 µM) | 16 (≈ 45.1 µM) | > 64
CCCCCCCCC(C)OC(=O)c1cnc(Cl)cn1 (stereo not drawn) | 0.06 (≈ 0.201 µM) | 0.5 (≈ 1.67 µM) | < 0.12 | 32 (≈ 107 µM) | 32 (≈ 107 µM)
CCCCCCCCCC(C)(C)OC(=O)c1cnc(Cl)cn1 | 8 (≈ 24.5 µM) | 1 (≈ 3.06 µM) | 0.5 (≈ 1.53 µM) | 256 (≈ 783 µM) | 256 (≈ 783 µM)
CCCCCC(C)(CCCCC)OC(=O)c1cnc(Cl)cn1 | 8 (≈ 24.5 µM) | 8 (≈ 24.5 µM) | 8 (≈ 24.5 µM) | 64 (≈ 196 µM) | 64 (≈ 196 µM)
COC(=O)c1cnc(C)cn1 | 16 (≈ 105 µM) | 8 (≈ 52.6 µM) | 32 (≈ 210 µM) | > 256 | > 256
CCCCCCC(C)(CCCC)OC(=O)c1cnc(Cl)cn1 (stereo not drawn) | 4 (≈ 12.2 µM) | 8 (≈ 24.5 µM) | 4 (≈ 12.2 µM) |  | > 256
CCCCCCCCC(CC)OC(=O)c1cnc(Cl)cn1 (stereo not drawn) | 0.5 (≈ 1.6 µM) | 0.25 (≈ 0.799 µM) | < 0.03 | 32 (≈ 102 µM) | 64 (≈ 205 µM)
O=C(OCc1ccccc1)c1cnccn1 | < 1 | 1 (≈ 4.67 µM) | 1 (≈ 4.67 µM) | 64 (≈ 299 µM) | 64 (≈ 299 µM)
CCCCCC(C)(CCCC)OC(=O)c1cnc(Cl)cn1 (stereo not drawn) | 4 (≈ 12.8 µM) | 8 (≈ 25.6 µM) | 16 (≈ 51.1 µM) | 256 (≈ 818 µM) | 256 (≈ 818 µM)
CCCCCCCCCCCOC(=O)c1cnc(Cl)cn1 | 0.25 (≈ 0.799 µM) | 0.5 (≈ 1.6 µM) | 0.06 (≈ 0.192 µM) | 8 (≈ 25.6 µM) | 16 (≈ 51.1 µM)
CCCCCCCCCCOC(=O)c1cnc(Cl)cn1 | 0.5 (≈ 1.67 µM) | 0.25 (≈ 0.837 µM) | 0.5 (≈ 1.67 µM) | 16 (≈ 53.5 µM) | 32 (≈ 107 µM)
CCCCCCCCCOC(=O)c1cnc(Cl)cn1 | < 0.03 | 1 (≈ 3.51 µM) | 0.125 (≈ 0.439 µM) | 16 (≈ 56.2 µM) | 32 (≈ 112 µM)
CCCCCCC(C)(CCCCC)OC(=O)c1cnc(Cl)cn1 (stereo not drawn) | 2 (≈ 5.87 µM) | 8 (≈ 23.5 µM) | 8 (≈ 23.5 µM) | > 64 | > 64
COC(=O)c1cnc(F)cn1 | 4 (≈ 25.6 µM) | 8 (≈ 51.2 µM) | 8 (≈ 51.2 µM) | 64 (≈ 410 µM) | 64 (≈ 410 µM)
CCCCCC(CC)OC(=O)c1cnc(Cl)cn1 (stereo not drawn) | 0.25 (≈ 0.923 µM) | 1 (≈ 3.69 µM) | 0.125 (≈ 0.462 µM) | 256 (≈ 945 µM) | > 256
CC(C)(OC(=O)c1cnc(Cl)cn1)c1ccccc1 | 16 (≈ 57.8 µM) | 16 (≈ 57.8 µM) | 16 (≈ 57.8 µM) |  | 
CCCCCCCC(OC(=O)c1cnc(Cl)cn1)C(C)(C)C (stereo not drawn) | 0.5 (≈ 1.53 µM) | 2 (≈ 6.12 µM) | 0.25 (≈ 0.765 µM) |  | > 256
